The Ki is a dissociation constant, usually derived from enzyme kinetics or from competition with a known ligand. As a reminder, the IC50 is the concentration that inhibits the measured activity by half. As usually defined, the EC50 is the concentration that produces a half-maximal response. High values mean lower potency in that assay, low ones higher potency in that assay.

Data set [1] deals with T1, Soluble acetylcholine receptor (Aplysia californica, UniProt Q8WSF8).
T1 sequence (Q8WSF8 whole entry): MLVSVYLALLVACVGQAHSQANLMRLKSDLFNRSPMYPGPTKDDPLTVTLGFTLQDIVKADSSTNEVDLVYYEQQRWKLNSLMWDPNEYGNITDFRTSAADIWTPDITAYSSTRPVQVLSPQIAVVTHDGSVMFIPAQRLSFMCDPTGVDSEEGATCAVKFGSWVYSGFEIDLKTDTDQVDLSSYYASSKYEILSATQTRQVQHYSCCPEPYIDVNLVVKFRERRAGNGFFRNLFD
The experiment in a line: Displacement of [3H]epibatidine from Aplysia californica AChBP. In outline:
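Competition against [3H]epibatidine at acetylcholine binding proteins (Ac- and Ct-AChBP), giving Ki values. Procedure follows the PDSP assay protocol book.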
(In general: In a radioligand displacement assay an active substance lowers the binding of a labelled ligand.)

Data set [2] deals with Mus musculus. The data set can be described thus: Antidepressant-like effect in mouse assessed as behavioral changes at 5 to 10 mg/kg, ip dosed 15 mins before testing by SmartCube system. Format: functional, organism-based. In outline:
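SmartCube automated mouse behavioural profiling. Drug injected 15 min before the session, during which multiple challenges were presented; at least 12 mice per group. Video processed by computer vision to extract over 2000 measures (frequency and duration of states such as grooming and rearing), compared with vehicle signature.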

For data set [3], the target named is T2, Neuronal acetylcholine receptor; alpha4/beta2 (Homo sapiens, UniProt P17787+P43681). The experiment in a line: Antagonist activity at high sensitivity and low sensitivity alpha4beta2-nAChR expressed in human SH-EP1 cells assessed as inhibition of carbamylcholine-induced stimulation effect measured after 10 mins carbamylcholine challenge by 86Rb+ ion flux assay relative to control. Format: functional, cell-based. The procedure, abridged:
(§1)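 Receptor inactivation measured by 86Rb+ efflux after 10 min pre-exposure to test ligand, followed by carbamylcholine challenge. Cells: SH-EP1 (human α4β2), SH-SY5Y (α3β4*), TE671/RD (α1β1γδ).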

The species named for the next data set is Rattus norvegicus. The data set can be described thus: Selectivity index, ratio of Ki for rat alpha3beta4 nAChR to Ki for rat alpha4beta2-nAChR. In outline: (§2)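 [3H]epibatidine competition binding at heterologously expressed rat nAChR subtypes, run per the PDSP protocol. Native α4β2* receptors were prepared from rat forebrain. Ki values determined.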
For data set [4], the target named is T2, Neuronal acetylcholine receptor; alpha4/beta2. The experiment in a line: Antagonist activity at high sensitivity and low sensitivity alpha4beta2-nAChR expressed in human SH-EP1 cells assessed as inhibition of carbamylcholine-induced stimulation effect measured after 10 mins carbamylcholine challenge by 86Rb+ ion flux assay. The format is functional, cell-based. The procedure, abridged: as §1

For data set [5] the target is unchanged. The data set can be described thus: Agonist activity at low sensitivity alpha4beta2-nAChR expressed in human SH-EP1 cells by 86Rb+ ion flux assay relative to carbamylcholine. The format is functional, cell-based. In outline:
(§3)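 86Rb+ efflux through human α4β2-nAChR (mixed high- and low-sensitivity forms) heterologously expressed in SH-EP1 cells. Agonist efficacy expressed as percent of the response to a maximally efficacious concentration of the full agonist carbamylcholine, with high- and low-sensitivity α4β2 responses reported separately.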

The test system of data set [6] is Mus musculus. The experiment in a line: Antidepressant activity in mouse assessed as immobility time at 10 mg/kg, ip after 30 mins by mouse forced swim test. Format: functional, organism-based. Also on record: dose 10 mg/kg. The procedure, abridged:
(§4)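 Mouse forced swim test: mice placed in a beaker of water and time spent passively floating (immobility) recorded. Compounds given intraperitoneally or orally; sertraline 20 mg/kg served as positive control.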

The test system of data set [7] is Mus musculus. The experiment in a line: Antidepressant activity in mouse assessed as immobility time at 3 mg/kg, ip after 30 mins by mouse forced swim test. The format is functional, organism-based. Also on record: dose 3 mg/kg. In outline: as §4
Data set [8] deals with T3, Acetylcholine receptor; alpha1/beta1/delta/gamma (Homo sapiens) (UniProt P02708+P07510+P11230+Q07001). The experiment in a line: Antagonist activity at high sensitivity and low sensitivity alpha1beta1gammadelta-nAChR expressed in human TE671/RD cells assessed as inhibition of carbamylcholine-induced stimulation effect measured after 10 mins carbamylcholine challenge by 86Rb+ ion flux assay. The format is functional, cell-based. The procedure, abridged:
as §1

Data set [9] has as its system SH-SY5Y. The experiment in a line: Antagonist activity at high sensitivity and low sensitivity alpha3beta4*-nAChR expressed in human SH-SY5Y cells assessed as inhibition of carbamylcholine-induced stimulation effect measured after 10 mins carbamylcholine challenge by 86Rb+ ion flux assay. Format: functional, cell-based. In outline:
as §1

In data set [10] the target is T2, Neuronal acetylcholine receptor; alpha4/beta2. The data set can be described thus: Agonist activity at high sensitivity alpha4beta2-nAChR expressed in human SH-EP1 cells by 86Rb+ ion flux assay relative to carbamylcholine. Format: functional, cell-based. The procedure, abridged: as §3
In data set [11] the target is T3, Acetylcholine receptor; alpha1/beta1/delta/gamma (Homo sapiens). The data set can be described thus: Agonist activity at high sensitivity and low sensitivity alpha1beta1gammadelta-nAChR expressed in human TE671/RD cells by 86Rb+ ion flux assay. The format is functional, cell-based.
For data set [12], the system named is SH-SY5Y. The data set can be described thus: Agonist activity at high sensitivity and low sensitivity alpha3beta4*-nAChR expressed in human SH-SY5Y cells by 86Rb+ ion flux assay. Format: functional, cell-based.
Data set [13] addresses T2, Neuronal acetylcholine receptor; alpha4/beta2. The data set can be described thus: Agonist activity at high sensitivity and low sensitivity alpha4beta2-nAChR expressed in human SH-EP1 cells by 86Rb+ ion flux assay. The format is functional, cell-based. In outline: as §3
Data set [14] addresses Neuronal acetylcholine receptor; alpha4/beta4 (Rattus norvegicus, UniProt P09483+P12392). The experiment in a line: Displacement of [3H]epibatidine from rat alpha4beta4-nAChRs after 4 hrs by scintillation counting. Format: protein-complex assay. In outline: as §2
Data set [15] is described as follows: Displacement of [3H]epibatidine from rat alpha4beta2*-nAChRs after 4 hrs by scintillation counting. In outline:
as §2

For data set [16], the target named is Neuronal acetylcholine receptor; alpha4/beta2 (Rattus norvegicus, UniProt P09483+P12390). The experiment in a line: Displacement of [3H]epibatidine from rat alpha4beta2-nAChRs after 4 hrs by scintillation counting. Format: protein-complex assay. The procedure, abridged: as §2
Sequence of Neuronal acetylcholine receptor; alpha4/beta2 (Rattus norvegicus, UniProt P09483+P12390) (P09483 whole entry): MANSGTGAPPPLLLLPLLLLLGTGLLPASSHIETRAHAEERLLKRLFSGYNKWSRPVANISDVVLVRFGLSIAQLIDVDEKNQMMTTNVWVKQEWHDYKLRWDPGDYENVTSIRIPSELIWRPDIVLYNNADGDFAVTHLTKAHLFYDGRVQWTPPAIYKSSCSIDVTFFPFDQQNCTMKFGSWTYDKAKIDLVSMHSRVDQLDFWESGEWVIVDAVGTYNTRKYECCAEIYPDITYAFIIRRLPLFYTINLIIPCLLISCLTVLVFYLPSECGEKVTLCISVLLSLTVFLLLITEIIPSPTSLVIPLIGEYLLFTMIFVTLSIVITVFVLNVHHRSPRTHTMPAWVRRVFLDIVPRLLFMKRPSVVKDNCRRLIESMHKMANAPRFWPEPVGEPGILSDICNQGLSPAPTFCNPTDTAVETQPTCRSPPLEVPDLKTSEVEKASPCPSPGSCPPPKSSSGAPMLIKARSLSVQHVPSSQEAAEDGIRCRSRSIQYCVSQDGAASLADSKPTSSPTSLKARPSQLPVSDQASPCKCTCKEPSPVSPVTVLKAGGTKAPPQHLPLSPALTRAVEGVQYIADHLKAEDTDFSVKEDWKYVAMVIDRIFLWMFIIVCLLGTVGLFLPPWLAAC
Sequence of Neuronal acetylcholine receptor; alpha4/beta2 (Rattus norvegicus, UniProt P09483+P12390) (P12390 whole entry): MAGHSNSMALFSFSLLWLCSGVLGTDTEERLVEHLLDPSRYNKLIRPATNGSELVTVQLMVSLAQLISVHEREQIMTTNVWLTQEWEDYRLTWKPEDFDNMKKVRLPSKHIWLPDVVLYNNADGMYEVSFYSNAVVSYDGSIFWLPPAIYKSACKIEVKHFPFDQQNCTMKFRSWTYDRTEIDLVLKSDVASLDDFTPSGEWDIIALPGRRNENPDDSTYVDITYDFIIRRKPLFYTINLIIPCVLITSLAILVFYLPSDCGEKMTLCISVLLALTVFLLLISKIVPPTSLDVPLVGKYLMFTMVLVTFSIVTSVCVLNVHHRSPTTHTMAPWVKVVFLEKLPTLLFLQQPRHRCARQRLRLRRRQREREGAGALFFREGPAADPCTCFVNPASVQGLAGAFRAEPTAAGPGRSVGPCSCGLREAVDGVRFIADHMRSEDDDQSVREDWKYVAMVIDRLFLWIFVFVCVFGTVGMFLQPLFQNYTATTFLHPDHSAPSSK
Data set [17] deals with Neuronal acetylcholine receptor; alpha3/beta4 (Rattus norvegicus, UniProt P04757+P12392). The experiment in a line: Displacement of [3H]epibatidine from rat alpha3beta4-nAChRs after 4 hrs by scintillation counting. The format is protein-complex assay. In outline:
as §2

Data set [18] addresses Neuronal acetylcholine receptor; alpha3/beta2 (Rattus norvegicus, UniProt P04757+P12390). The experiment in a line: Displacement of [3H]epibatidine from rat alpha3beta2-nAChRs after 4 hrs by scintillation counting. The format is protein-complex assay. In outline:
as §2

For data set [19], the target named is Neuronal acetylcholine receptor; alpha2/beta4 (Rattus norvegicus, UniProt P12389+P12392). The experiment in a line: Displacement of [3H]epibatidine from rat alpha2beta4-nAChRs after 4 hrs by scintillation counting. Format: protein-complex assay. In outline: as §2
Sequence of Neuronal acetylcholine receptor; alpha2/beta4 (P12389 whole entry): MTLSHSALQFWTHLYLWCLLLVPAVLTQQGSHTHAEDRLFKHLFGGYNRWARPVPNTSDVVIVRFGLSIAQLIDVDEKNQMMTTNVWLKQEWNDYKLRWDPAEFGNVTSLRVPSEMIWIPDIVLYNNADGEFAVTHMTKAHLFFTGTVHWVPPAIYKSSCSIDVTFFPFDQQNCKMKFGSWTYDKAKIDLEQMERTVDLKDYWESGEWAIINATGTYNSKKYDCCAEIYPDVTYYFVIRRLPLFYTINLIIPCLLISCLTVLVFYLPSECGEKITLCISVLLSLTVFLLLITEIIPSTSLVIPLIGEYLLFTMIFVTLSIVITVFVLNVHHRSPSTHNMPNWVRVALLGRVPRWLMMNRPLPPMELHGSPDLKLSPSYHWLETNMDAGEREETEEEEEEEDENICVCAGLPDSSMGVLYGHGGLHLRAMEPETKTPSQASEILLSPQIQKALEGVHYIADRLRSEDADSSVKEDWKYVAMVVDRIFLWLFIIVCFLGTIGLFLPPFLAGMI
Sequence of Neuronal acetylcholine receptor; alpha2/beta4 (P12392 whole entry): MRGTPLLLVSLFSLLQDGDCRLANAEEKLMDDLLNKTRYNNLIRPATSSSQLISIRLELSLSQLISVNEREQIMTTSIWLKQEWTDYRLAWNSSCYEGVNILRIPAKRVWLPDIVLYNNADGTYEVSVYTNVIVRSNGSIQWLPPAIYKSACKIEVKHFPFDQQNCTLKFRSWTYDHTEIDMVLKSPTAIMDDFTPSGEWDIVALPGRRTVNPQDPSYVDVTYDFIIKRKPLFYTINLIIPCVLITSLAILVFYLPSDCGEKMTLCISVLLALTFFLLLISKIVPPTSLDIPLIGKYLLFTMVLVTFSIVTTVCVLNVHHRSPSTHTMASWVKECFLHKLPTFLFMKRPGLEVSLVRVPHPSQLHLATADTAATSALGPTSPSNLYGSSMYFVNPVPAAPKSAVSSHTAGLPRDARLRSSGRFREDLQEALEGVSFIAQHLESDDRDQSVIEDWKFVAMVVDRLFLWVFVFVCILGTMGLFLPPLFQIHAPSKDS
For data set [20], the target named is Neuronal acetylcholine receptor; alpha2/beta2 (Rattus norvegicus, UniProt P12389+P12390). The data set can be described thus: Displacement of [3H]epibatidine from rat alpha2beta2-nAChRs after 4 hrs by scintillation counting. The format is protein-complex assay. In outline:
as §2

Data set [21] has as its system Mus musculus. The experiment in a line: Antidepressant activity in mouse assessed as immobility time at 3 to 30 mg/kg, po after 30 mins by mouse forced swim test. Format: functional, organism-based. In outline:
as §4

A short description of data set [22]: Metabolic stability in human liver microsomes assessed as unchanged compound level at 2 uM measured after 1 hr. The following applies: read-out: Stability. The format is ADME, Microsome. The procedure, abridged: (§5)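 Compound incubated with mouse, rat, dog or human liver microsomes at a starting concentration of 2 μM for 1 h. Percent of parent remaining unchanged determined.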
(In general: Liver microsomes are vesicles of endoplasmic reticulum, rich in cytochrome P450 enzymes.)

Data set [23] is described as follows: Metabolic stability in dog liver microsomes assessed as unchanged compound level at 2 uM measured after 1 hr. The format is ADME, Canis lupus familiaris, Microsome. The settings on record: read-out: Stability. The procedure, abridged:
as §5

Data set [24] in a line: Metabolic stability in mouse liver microsomes assessed as unchanged compound level at 2 uM measured after 1 hr. Format: ADME, Microsome. The settings on record: read-out: Stability. In outline:
as §5

Data set [25] can be described thus: Metabolic stability in rat liver microsomes assessed as unchanged compound level at 2 uM measured after 1 hr. The format is ADME, Microsome. The settings on record: read-out: Stability. In outline:
as §5

Data set [26] has as its system Mus musculus. The experiment in a line: Antidepressant activity in mouse assessed as immobility time at 3 mg/kg, po after 30 mins by mouse forced swim test. Also noted: dose 3 mg/kg. Format: functional, organism-based. The procedure, abridged: as §4
A short description of data set [27]: Selectivity index, ratio of Ki for Aplysia californica AChBP to Ki for Lymnaea stagnalis AChBP.

The source made the active and inactive calls. The calls are words filed in the database; no cut-off is given here. Some results are limits rather than exact numbers.

T2 sequence (P17787 whole entry): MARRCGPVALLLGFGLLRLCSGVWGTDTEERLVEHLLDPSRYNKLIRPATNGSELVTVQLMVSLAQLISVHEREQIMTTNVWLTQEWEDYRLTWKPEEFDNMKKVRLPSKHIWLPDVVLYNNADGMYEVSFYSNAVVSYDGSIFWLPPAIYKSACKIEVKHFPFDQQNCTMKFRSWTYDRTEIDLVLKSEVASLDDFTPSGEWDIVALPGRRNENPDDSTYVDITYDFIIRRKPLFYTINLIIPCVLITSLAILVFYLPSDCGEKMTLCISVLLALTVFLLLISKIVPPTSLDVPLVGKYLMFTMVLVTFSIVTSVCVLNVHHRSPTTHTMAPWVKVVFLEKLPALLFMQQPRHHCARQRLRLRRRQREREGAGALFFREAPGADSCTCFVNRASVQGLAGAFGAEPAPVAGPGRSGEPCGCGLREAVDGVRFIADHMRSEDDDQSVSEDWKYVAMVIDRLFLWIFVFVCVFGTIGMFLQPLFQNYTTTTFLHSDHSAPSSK
T2 sequence (P43681 whole entry): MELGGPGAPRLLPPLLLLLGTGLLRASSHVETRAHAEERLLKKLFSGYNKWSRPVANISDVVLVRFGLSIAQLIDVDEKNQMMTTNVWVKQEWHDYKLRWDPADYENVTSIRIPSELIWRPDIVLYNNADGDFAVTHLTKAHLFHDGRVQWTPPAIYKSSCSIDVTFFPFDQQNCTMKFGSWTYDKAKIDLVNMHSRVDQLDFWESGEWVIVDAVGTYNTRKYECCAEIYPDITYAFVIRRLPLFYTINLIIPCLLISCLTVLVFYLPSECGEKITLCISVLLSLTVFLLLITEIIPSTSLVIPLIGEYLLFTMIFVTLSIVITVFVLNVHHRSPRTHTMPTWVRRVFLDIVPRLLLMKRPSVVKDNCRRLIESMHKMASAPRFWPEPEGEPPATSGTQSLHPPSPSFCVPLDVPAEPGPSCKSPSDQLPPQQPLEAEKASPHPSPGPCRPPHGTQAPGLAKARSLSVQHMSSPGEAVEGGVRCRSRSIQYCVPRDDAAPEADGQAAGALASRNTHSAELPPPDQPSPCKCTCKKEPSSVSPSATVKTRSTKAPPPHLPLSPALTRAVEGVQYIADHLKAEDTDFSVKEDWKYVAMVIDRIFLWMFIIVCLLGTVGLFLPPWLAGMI
Sequence of Neuronal acetylcholine receptor; alpha3/beta4 (P04757 whole entry): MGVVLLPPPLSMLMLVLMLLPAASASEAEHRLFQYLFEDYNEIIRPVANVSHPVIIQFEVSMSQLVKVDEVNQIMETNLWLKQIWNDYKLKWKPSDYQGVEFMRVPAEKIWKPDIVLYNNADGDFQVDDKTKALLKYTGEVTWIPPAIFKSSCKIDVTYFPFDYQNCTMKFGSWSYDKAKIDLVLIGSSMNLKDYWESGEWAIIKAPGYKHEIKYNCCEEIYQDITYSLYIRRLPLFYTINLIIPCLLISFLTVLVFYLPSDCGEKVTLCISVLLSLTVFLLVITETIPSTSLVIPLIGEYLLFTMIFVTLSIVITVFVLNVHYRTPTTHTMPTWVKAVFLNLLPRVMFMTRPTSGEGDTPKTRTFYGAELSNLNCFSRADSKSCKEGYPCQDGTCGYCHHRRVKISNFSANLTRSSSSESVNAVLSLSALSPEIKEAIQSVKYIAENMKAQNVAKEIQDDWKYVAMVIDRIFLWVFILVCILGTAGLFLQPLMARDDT
Sequence of Neuronal acetylcholine receptor; alpha3/beta4 (P12392 whole entry): as the sequence (P12392 whole entry) above
Sequence of Neuronal acetylcholine receptor; alpha3/beta2 (P04757 whole entry): as the sequence (P04757 whole entry) above
Sequence of Neuronal acetylcholine receptor; alpha3/beta2 (P12390 whole entry): as the sequence (P12390 whole entry) above
Sequence of Neuronal acetylcholine receptor; alpha4/beta4 (P09483 whole entry): as the sequence (P09483 whole entry) above
Sequence of Neuronal acetylcholine receptor; alpha4/beta4 (P12392 whole entry): as the sequence (P12392 whole entry) above
Sequence of Neuronal acetylcholine receptor; alpha2/beta2 (P12389 whole entry): as the sequence (P12389 whole entry) above
Sequence of Neuronal acetylcholine receptor; alpha2/beta2 (P12390 whole entry): as the sequence (P12390 whole entry) above

On to `CN1CCC[C@H]1c1cccnc1` [NICOTINE], for which the Ki in data set [1] was determined as 0.598 µM.
For the compound `FC(F)C[C@H]1C[C@@H]1c1cncc(OC[C@@H]2CCN2)c1`, the outcome in the data set on Mus musculus [2] was Active. Further, the Efficacy in data set [3] turned out to be 86%; in [10], 75%. In the data set listed under Rattus norvegicus, the Ratio Ki is above 16000. For the same compound, in data set [4], the IC50 worked out at 0.0086 µM. Also, the result (in [5]; with Mus musculus [6]; in the data set on Mus musculus [7]; in [11]; in the data set with SH-SY5Y [12]) was inactive. The inhibition result (in [8]; in the data set on SH-SY5Y [9]) was “inactive” throughout. In data set [13], this compound yielded an EC50 of 0.0088 µM. In addition, the Ki was found to be 0.023 µM in data set [14]; 0.0008 µM in data set [15]; 0.0001 µM in data set [16]; 1.98 µM in data set [17]; 0.0069 µM in [18]; 0.0854 µM in [19]. This compound also displayed a Ki in data set [20] of 0.0003 µM.
On to `FCC[C@H]1C[C@@H]1c1cncc(OC[C@@H]2CCN2)c1`, for which the outcome with Mus musculus [21], in the data set on Mus musculus [2], in the data set with Mus musculus [26], in the data set on Mus musculus [6] and with Mus musculus [7] was Active. The Efficacy in [3] is 81%; in [10], 76%. For the same compound, the Ratio Ki in the data set listed under Rattus norvegicus is above 16000. The IC50 in data set [4] turned out to be 0.0102 µM. Moreover, the outcome (in data set [5]; in [11]; with SH-SY5Y [12]) was inactive. Besides, the remaining at 1 h, 2 µM in [22], in data set [23], in data set [24] and in data set [25] was at least 98% each time. The inhibition entry (in data set [8]; in the data set on SH-SY5Y [9]) was “inactive” each time. This compound also came in with an EC50 in data set [13] of 0.0113 µM. The Ki in data set [14] worked out at 0.0391 µM; in [15], 0.0009 µM; in data set [16], 0.0002 µM; in data set [17], 3.22 µM; in data set [18], 0.0061 µM; in data set [19], 0.138 µM. In data set [20], this compound displayed a Ki of 0.0004 µM.
For the compound `OCC[C@H]1C[C@@H]1c1cncc(OC[C@@H]2CCN2)c1`, the outcome with Mus musculus [2] was Active. In data set [27], the Ratio Ki is 80. Besides, the affinity in data set [1] corresponds to a Ki of 0.979 µM.
Take `CC[C@H]1C[C@@H]1c1cncc(OC[C@@H]2CCN2)c1`: in the data set on Mus musculus [2], the result was Active. In addition, the Efficacy in data set [3] was 87%; in data set [10] it was 68%. For the same compound, the concentration for half-maximal inhibition (IC50) in [4] was 0.0222 µM. Moreover, the outcome (in [5]; with Mus musculus [6]; with Mus musculus [7]; in data set [11]; in the data set on SH-SY5Y [12]) was inactive. The inhibition entry (in [8]; in the data set on SH-SY5Y [9]) was “inactive” throughout. This compound also yielded an EC50 in data set [13] of 0.0191 µM. Moreover, the inhibition constant (Ki) was found to be 0.0148 µM in data set [14]; 0.0012 µM in [15]; 0.0004 µM in data set [16]; 0.852 µM in data set [17]; 0.0103 µM in data set [18]; 0.0418 µM in [19]. Further, the Ki in data set [20] stood at 0.0004 µM.
On to `CNC(=O)OCC[C@H]1C[C@@H]1c1cncc(OC[C@@H]2CCN2)c1`, for which the result with Mus musculus [2] was Active. For the same compound, the Ratio Ki in data set [27] came out at 80. In addition, in data set [1], the Ki worked out at 1.93 µM.

Values taken from ChEMBL document CHEMBL2177028, “Insights into the structural determinants required for high-affinity binding of chiral cyclopropane-containing ligands to α4β2-nicotinic acetylcholine receptors: an integrated approach to behaviorally active nicotinic ligands” (J Med Chem, 2012).
